ChEMBL document CHEMBL3612066, “Design, Synthesis, and Biological Evaluation of Pyrazolo[1,5-a]pyridine-3-carboxamides as Novel Antitubercular Agents” (ACS Med Chem Lett, 2015)
In brackets after ≈: the same amount, converted by molar mass.

Legend:
Type in all cases: functional
[1] = system: Mycobacterium tuberculosis; assay: Antitubercular activity against multidrug-resistant Mycobacterium tuberculosis UAlP163 after 7 days by autoluminescent assay; conditions: UAlP163, 168 h
Method in brief: (§1)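 Autoluminescent assay against MDR clinical isolates (3495, P71, 9804, 4768, P163). Bacterial growth was read as bioluminescence intensity with no added substrate. MIC values are means of two independent experiments.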

[2] = system: Mycobacterium tuberculosis; assay: Antitubercular activity against multidrug-resistant Mycobacterium tuberculosis UAl9804 after 7 days by autoluminescent assay; conditions: UAl9804, 168 h; method in brief: as §1
[3] = system: Mycobacterium tuberculosis; assay: Antitubercular activity against multidrug-resistant Mycobacterium tuberculosis UAl4768 after 7 days by autoluminescent assay; conditions: UAl4768, 168 h; method in brief: as §1
[4] = system: Mycobacterium tuberculosis; assay: Antitubercular activity against multidrug-resistant Mycobacterium tuberculosis UAlP7 after 7 days by autoluminescent assay; conditions: UAlP7, 168 h; method in brief: as §1
[5] = system: Mycobacterium tuberculosis; assay: Antitubercular activity against multidrug-resistant Mycobacterium tuberculosis UAl3495 after 7 days by autoluminescent assay; conditions: UAl3495, 168 h; method in brief: as §1

**Q.** For `Cc1nn2ccc(Cl)cc2c1C(=O)NCc1ccc(N2CCC(c3ccc(OC(F)(F)F)cc3)CC2)cc1`, which MIC [1] is on record?
**A.** Its MIC is less than 0.184 µM.

**Q.** What about the MIC [2] of the same compound?
**A.** Its MIC is less than 0.184 µM.

**Q.** And the MIC [3]?
**A.** Its MIC is less than 0.184 µM.

**Q.** And the MIC [4]?
**A.** Its MIC is less than 0.184 µM.

**Q.** Which MIC [1] does the source give for `CCc1nn2ccc(Cl)cc2c1C(=O)NCc1ccc(N2CCC(c3ccc(OC(F)(F)F)cc3)CC2)cc1` here?
**A.** Its MIC is less than 0.0359 µM.

**Q.** And the MIC [2]?
**A.** The MIC was less than 0.0359 µM.

**Q.** And the MIC [3]?
**A.** The MIC was 0.0359 µM (≈ 0.02 µg/mL).

**Q.** What about the MIC [4] of the same compound?
**A.** Its MIC is 0.0718 µM (≈ 0.04 µg/mL).

**Q.** How did the MIC [5] turn out when `COc1ccn2nc(C)c(C(=O)NCc3ccc(N4CCC(c5ccc(OC(F)(F)F)cc5)CC4)cc3)c2c1` was run?
**A.** The MIC was 0.0223 µM (≈ 0.012 µg/mL).

**Q.** What about the MIC [1] of the same compound?
**A.** Its MIC is 0.0111 µM (≈ 0.00598 µg/mL).

**Q.** And the MIC [2]?
**A.** Its MIC is less than 0.0111 µM.

**Q.** What about the MIC [3] of the same compound?
**A.** Its MIC is 0.0111 µM (≈ 0.00598 µg/mL).

**Q.** What about the MIC [4] of the same compound?
**A.** Its MIC is 0.0111 µM (≈ 0.00598 µg/mL).

**Q.** Which results are given for `Cc1ccn2nc(C)c(C(=O)NCc3ccc(N4CCC(c5ccc(OC(F)(F)F)cc5)CC4)cc3)c2c1`?
**A.** MIC [5]: 1.91 µM (≈ 1 µg/mL); MIC [1]: < 0.383 µM; MIC [2]: < 0.383 µM; MIC [3]: < 0.383 µM; MIC [4]: < 0.383 µM
